This is an account of results in ChEMBL document CHEMBL1799933, “Discovery of a selective allosteric M1 receptor modulator with suitable development properties based on a quinolizidinone carboxylic acid scaffold” (J Med Chem, 2011).

The source made the active and inactive calls. The rule behind the calls is not given here. Where only a bound is given, the exact number is not on record here.

Data set [1] has as its target Muscarinic acetylcholine receptor M3 (Homo sapiens) (UniProt P20309). Kind of data set: Agonist activity at human muscarinic M3 receptor expressed in CHONFAT cells assessed as increase in acetylcholine-induced calcium mobilization at 10 uM preincubated for 4 mins measured after 1 hr by FLIPR assay. It is filed as functional, cell-based. In a few lines: (§1)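 CHO-NFAT cells expressing the named muscarinic receptor (human M1–M4; rhesus, dog or rat M1 in CHO-K1) were plated at 25,000 cells/well and grown overnight at 37 °C, 6% CO2. Cells were loaded with 1 μM Fluo-4AM for 1 h, washed, and preincubated 4 min with serially diluted compound (final DMSO 0.67%). They were then stimulated 4 min with an EC20 of ACh, and Ca2+ flux was read by FLIPR384.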

Data set [2] can be described thus: Metabolic stability in monkey NADPH-fortified hepatic microsomes assessed as oxidative metabolism. It is filed as ADME, Macaca mulatta, Liver. To be noted: rhesus monkey. In short, it runs like this:
(§2)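 Compound incubated with NADPH-fortified hepatic microsomes from rat, dog, monkey or human. Oxidative metabolism monitored.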

Data set [3] in a line: Agonist activity at dog muscarinic M1 receptor expressed in CHOK1 cells assessed as potentiation of acetylcholine-induced calcium mobilization preincubated for 4 mins measured after 1 hr by FLIPR assay. It is filed as functional, Canis lupus familiaris, CHO-K1. In short, it runs like this: as §1
A general note: Calcium assays in cells follow changes in intracellular calcium, usually with a dye or a luminescent sensor.

A short description of data set [4]: Plasma protein binding in human serum by equilibrium dialysis method. It is filed as ADME, cell-free. The note with it: read-out: PPB (converted). In short, it runs like this: (§3)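 Protein binding measured by equilibrium dialysis against rat or human serum.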
On the technique in general: Equilibrium dialysis compares concentrations on both sides of a semipermeable membrane.

Data set [5] is described as follows: Oral bioavailability in dog at 3 mg/kg. It is filed as ADME, organism-based, Canis lupus familiaris. The note with it: in vivo. In short, it runs like this: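 Dog PK, n = 2 animals. Given orally at 3 mg/kg and intravenously at 1 mg/kg. Interanimal variability under 20% for all values.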
Data set [6] in a line: Metabolic stability in dog NADPH-fortified hepatic microsomes assessed as oxidative metabolism. It is filed as ADME, Canis lupus familiaris, Liver. In short, it runs like this: as §2
The subject of data set [7] is Mus musculus. Kind of data set: Antiamnesic activity against scopolamine-induced dementia in ip dosed B6SJL mouse assessed as increase in freezing behavior at 3 uM plasma concentration. It is filed as functional, organism-based.
The nature of data set [8]: Passive permeability of the compound at 5 uM. The note with it: not told. It is filed as ADME.
Data set [9] relates to Mus musculus. Briefly: Antiamnesic activity against scopolamine-induced dementia in B6SJL mouse assessed as increase in freezing behavior at 10 mg/kg, ip after 24 hrs. It is filed as functional, organism-based. More on the design: dose 10 mg/kg. In short, it runs like this:
(§4)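 Male B6SJL mice, 10 weeks old and naive (n = 12–16/group), were given compound IP in 5% beta-cyclodextrin and/or scopolamine 0.3 mg/kg in 0.9% saline 30 min before training. Training was 2 tone (3 kHz, 85 dB, 30 s)–footshock (0.5 mA, 1 s) pairings 2 min apart. Freezing in the same chamber was video-scored 24 h later.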

Data set [10] can be described thus: Ratio of drug level in brain to plasma of Sprague-Dawley rat at 10 mg/kg, po. It is filed as ADME, organism-based. Further details: dose 10 mg/kg, route oral. To be noted: read-out: BPR. In short, it runs like this: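 Rats dosed orally at 10 mpk. Plasma, brain and CSF sampled at 2 h and concentrations determined by bioanalysis.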
The nature of data set [11]: Oral bioavailability in rat at 3 mg/kg. It is filed as ADME, organism-based. To be noted: in vivo. In a few lines: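 Rats (n = 2) dosed orally at 3 mg/kg and IV at 1 mg/kg. Interanimal variability under 20% for all values.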
A short description of data set [12]: Metabolic stability in human NADPH-fortified hepatic microsomes assessed as oxidative metabolism. It is filed as ADME, Liver. In a few lines: as §2
Data set [13] has as its target T1, Muscarinic acetylcholine receptor M4 (Homo sapiens) (UniProt P08173).
T1 sequence (whole entry): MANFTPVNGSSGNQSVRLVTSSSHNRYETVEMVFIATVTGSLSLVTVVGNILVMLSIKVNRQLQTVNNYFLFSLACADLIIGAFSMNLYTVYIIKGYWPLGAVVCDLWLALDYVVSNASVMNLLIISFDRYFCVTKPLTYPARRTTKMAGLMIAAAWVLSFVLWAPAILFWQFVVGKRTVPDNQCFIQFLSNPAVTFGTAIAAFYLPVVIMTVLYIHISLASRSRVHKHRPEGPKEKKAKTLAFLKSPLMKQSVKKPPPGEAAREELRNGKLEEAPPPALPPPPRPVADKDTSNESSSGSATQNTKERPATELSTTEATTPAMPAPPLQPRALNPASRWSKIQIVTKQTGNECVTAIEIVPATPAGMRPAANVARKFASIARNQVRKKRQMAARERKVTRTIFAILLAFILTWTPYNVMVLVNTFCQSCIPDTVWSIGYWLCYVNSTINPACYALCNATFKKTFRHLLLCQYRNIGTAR
Kind of data set: Agonist activity at human muscarinic M4 receptor expressed in CHONFAT cells assessed as increase in acetylcholine-induced calcium mobilization at 10 uM preincubated for 4 mins measured after 1 hr by FLIPR assay. It is filed as functional, cell-based. In short, it runs like this: as §1

The target in data set [14] is T2, Muscarinic acetylcholine receptor M1 (Homo sapiens) (UniProt P11229).
T2 sequence (whole entry): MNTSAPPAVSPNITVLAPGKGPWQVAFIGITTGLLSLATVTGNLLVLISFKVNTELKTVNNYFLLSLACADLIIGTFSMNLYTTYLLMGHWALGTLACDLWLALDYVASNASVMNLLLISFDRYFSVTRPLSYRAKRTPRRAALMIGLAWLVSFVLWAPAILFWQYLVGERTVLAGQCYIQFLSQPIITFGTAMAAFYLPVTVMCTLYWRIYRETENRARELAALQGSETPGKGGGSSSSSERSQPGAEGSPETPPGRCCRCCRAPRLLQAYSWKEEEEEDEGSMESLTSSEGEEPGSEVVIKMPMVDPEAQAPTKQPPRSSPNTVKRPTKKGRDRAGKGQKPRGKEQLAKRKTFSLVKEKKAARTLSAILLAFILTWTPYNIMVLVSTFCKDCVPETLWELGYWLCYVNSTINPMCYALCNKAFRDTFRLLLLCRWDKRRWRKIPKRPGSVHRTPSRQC
Briefly: Positive allosteric modulation of human muscarinic M1 receptor expressed in CHONFAT cells assessed as potentiation of acetylcholine-induced calcium mobilization at 1 uM preincubated for 4 mins measured after 1 hr by FLIPR assay relative to control. It is filed as functional, cell-based. In short, it runs like this: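 CHO-NFAT cells expressing human M1, 25,000 cells/well, grown overnight at 37 °C, 6% CO2. Washed in HBSS with 20 mM Hepes, 2.5 mM probenecid, 0.1% BSA, then loaded with 1 μM Fluo-4AM for 1 h at 37 °C. Compound preincubated 4 min (final DMSO 0.67%), then serially diluted ACh added for 4 min. Ca2+ flux read by FLIPR384; fold leftward shift of the ACh dose-response curve.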

Data set [15] in a line: Plasma protein binding in rat serum by equilibrium dialysis method. It is filed as ADME, cell-free. The note with it: read-out: PPB (converted). In short, it runs like this:
as §3

In data set [16] the target is Voltage-gated inwardly rectifying potassium channel KCNH2 (Homo sapiens, UniProt Q12809). Briefly: Inhibition of human ERG.
Voltage-gated inwardly rectifying potassium channel KCNH2, sequence (Q12809 whole entry): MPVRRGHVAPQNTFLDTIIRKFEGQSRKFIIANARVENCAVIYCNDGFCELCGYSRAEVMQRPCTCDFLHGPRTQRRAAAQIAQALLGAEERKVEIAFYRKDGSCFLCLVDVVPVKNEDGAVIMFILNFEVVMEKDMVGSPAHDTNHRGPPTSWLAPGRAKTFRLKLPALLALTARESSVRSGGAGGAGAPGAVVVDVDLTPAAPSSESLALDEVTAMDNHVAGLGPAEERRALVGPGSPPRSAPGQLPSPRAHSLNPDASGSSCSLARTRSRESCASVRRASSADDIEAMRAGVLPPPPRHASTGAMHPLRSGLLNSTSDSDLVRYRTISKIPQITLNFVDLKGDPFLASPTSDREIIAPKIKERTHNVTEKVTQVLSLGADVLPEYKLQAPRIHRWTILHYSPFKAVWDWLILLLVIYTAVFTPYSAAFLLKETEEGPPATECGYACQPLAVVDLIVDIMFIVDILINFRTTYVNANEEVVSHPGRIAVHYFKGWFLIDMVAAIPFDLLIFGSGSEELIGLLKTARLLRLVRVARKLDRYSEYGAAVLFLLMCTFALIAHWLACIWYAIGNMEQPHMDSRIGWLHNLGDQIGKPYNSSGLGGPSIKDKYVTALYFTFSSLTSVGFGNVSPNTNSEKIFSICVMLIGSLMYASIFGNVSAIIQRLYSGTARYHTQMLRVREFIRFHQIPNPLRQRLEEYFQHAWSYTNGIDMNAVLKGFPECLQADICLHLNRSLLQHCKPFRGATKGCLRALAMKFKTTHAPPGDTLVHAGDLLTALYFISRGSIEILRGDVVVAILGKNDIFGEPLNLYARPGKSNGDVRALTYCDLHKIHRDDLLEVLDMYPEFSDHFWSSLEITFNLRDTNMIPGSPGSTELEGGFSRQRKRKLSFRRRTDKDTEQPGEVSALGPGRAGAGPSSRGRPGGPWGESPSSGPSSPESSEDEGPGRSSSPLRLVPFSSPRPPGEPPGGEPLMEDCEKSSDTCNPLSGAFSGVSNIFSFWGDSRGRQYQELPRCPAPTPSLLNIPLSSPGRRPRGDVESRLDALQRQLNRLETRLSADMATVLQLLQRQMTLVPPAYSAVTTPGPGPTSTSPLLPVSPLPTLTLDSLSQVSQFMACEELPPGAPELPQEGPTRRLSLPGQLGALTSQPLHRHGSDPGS
Data set [17] concerns Mus musculus. Briefly: Antiamnesic activity against scopolamine-induced dementia in B6SJL mouse assessed as increase in freezing behavior at 30 mg/kg, ip after 24 hrs. It is filed as functional, organism-based. More on the design: dose 30 mg/kg. In a few lines: as §4
Data set [18] relates to Mus musculus. Kind of data set: Antiamnesic activity against scopolamine-induced dementia in ip dosed B6SJL mouse assessed as increase in freezing behavior after 24 hrs. It is filed as functional, organism-based. In a few lines:
as §4

Data set [19] in a line: Oral bioavailability in rhesus monkey. It is filed as ADME, organism-based, Macaca mulatta. To be noted: in vivo.

Muscarinic acetylcholine receptor M3 (Homo sapiens), sequence (P20309 whole entry, looked up): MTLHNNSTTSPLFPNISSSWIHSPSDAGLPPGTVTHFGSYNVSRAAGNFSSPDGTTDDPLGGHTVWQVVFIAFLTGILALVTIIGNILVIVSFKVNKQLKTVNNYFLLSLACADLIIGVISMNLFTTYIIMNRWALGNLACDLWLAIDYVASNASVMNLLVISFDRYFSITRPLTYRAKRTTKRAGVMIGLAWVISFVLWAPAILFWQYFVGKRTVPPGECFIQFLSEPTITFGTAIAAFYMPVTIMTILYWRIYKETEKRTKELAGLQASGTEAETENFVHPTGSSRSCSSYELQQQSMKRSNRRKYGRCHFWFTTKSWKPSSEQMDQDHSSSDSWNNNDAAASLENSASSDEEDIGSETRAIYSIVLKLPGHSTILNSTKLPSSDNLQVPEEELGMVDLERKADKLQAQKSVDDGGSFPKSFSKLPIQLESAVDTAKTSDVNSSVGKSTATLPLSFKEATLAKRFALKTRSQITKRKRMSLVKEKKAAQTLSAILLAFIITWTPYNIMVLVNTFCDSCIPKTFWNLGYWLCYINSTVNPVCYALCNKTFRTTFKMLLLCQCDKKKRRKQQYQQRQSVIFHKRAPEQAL

For orientation: bioavailability means the share of a dose that reaches the circulation, judged against a reference dose that is usually intravenous. The term Papp denotes a coefficient for how fast a substance crosses the barrier. In general, IC50 refers to the concentration that gives 50% inhibition. `N#CC1(c2ccccn2)CCN(Cc2cc(C(=O)O)c(=O)n3ccccc23)CC1` [MSD-M1PAM]: the result in data set [1] and in data set [13] was inactive. Besides, the Stability entry in data set [2], in data set [6] and in data set [12] was “Stable” each time. Further, the IP in data set [3] turned out to be 100 nM. The fraction unbound in data set [4] was 0.291; in [15] it was 0.318. The results for the bioavailability in [5], in data set [11] and in data set [19] were 62%, 68% and 55%, respectively. The result in [7], in [9] and in [17] was Active. The molecule further came in with an apparent permeability coefficient (Papp) at 5 µM in data set [8] of 18 ×10⁻⁶ cm/s. Moreover, the Kp in data set [10] amounted to 0.23. Also, the fold change (FC) in [14] is 146. Besides, in data set [16], the IC50 is > 30 µM. Further, in [18], the Activity result is “Dose-dependent effect”.
